Screening data from PubChem BioAssay.
Rows were chosen to be rich in hits. Some 3.5% of all compounds tested hit in one or more screens of this group.
RGS4 inh: human RGS4 inhibition; P49798; HEK293 M3R/RGS4 inducible, Fluo-4 calcium flux; hits give high values; triggered by carbachol at its EC20; B-score at 10 µM; hit rate 0.45% among 310,000; AID 463165;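 active = B-score, a plate-corrected calcium signal, over three deviations above library mean, with baseline fluorescence within five deviations of library mean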;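 note: RGS4 expression induced by doxycycline in cells with stable M3 receptor; B-score is computed from the integrated fluorescence ratio over baseline after carbachol; higher B-score means a larger calcium signal and so more RGS4 inhibition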
Target sequence (P49798 whole entry, looked up): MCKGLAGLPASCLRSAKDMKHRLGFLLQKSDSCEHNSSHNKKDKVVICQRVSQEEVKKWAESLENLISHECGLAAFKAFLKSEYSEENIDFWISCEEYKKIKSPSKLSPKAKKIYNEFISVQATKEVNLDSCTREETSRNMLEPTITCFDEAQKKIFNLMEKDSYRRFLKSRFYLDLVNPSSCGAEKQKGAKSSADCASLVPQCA
RGS4 act: RGS4 potentiation or activation; HEK293 M3R/inducible RGS4, carbachol calcium flux Fluo4; hits give low values; B-score at 10 µM; hit rate 0.92% among 310,000;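 active = B-score of the integrated calcium signal more than 4 SD below the library mean, with starting fluorescence not abnormally high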;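 note: negative B-score means reduced calcium response which marks RGS4 activation or potentiation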
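test system = M3R-expressing HEK293 line, RGS4 induced by doxycycline | probe or stimulus = carbachol at ECmax as muscarinic agonist stimulus | timing = dye loading 30 min 37 °C, buffer rest 30 min RT | signal = calcium dye Fluo4 fluorescence | evaluation = B score from integrated fluorescence ratio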
MrgX1 allo act: human MrgX1 positive allosteric modulation, primary screen | MrgX1-HEK293, Fluo-4 calcium flux, FDSS; hits give high values | Q96LB2 | AID 588675 | B-score at 10 µM | hit rate 0.63% among 310,000;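 active = plate-corrected calcium response at least 3 library SD above typical, normal starting fluorescence, not activating the receptor alone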;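 note: compound read alongside a low EC10 to EC30 dose of BAM8-22 agonist; peak minus trough fluorescence over baseline measured at the second addition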
Target sequence (Q96LB2 whole entry, looked up): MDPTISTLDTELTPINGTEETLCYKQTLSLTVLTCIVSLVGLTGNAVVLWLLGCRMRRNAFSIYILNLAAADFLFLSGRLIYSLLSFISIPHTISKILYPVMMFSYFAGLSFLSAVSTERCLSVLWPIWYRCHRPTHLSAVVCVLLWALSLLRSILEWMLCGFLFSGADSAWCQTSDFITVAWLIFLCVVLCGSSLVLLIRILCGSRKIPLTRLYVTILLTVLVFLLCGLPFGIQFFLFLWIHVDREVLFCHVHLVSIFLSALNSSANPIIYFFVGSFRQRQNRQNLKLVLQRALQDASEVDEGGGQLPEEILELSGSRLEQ
MrgX1 agonist: agonists of human MrgX1 receptor; Q96LB2; MrgX1-HEK293 cells, Fluo-4 calcium fluorescence, agonist mode; hits give high values; B-score at 10 µM; hit rate 0.44% among 310,000; AID 588627;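 active = calcium response B-score plate-corrected fluorescence ratio at least 3 library SD, with starting fluorescence B-score inside 5 SD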
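Material: MrgX1-expressing HEK293 cells / Dosing: compound as first of three additions / Incubation: overnight seeding, then 1 h dark dye loading / Signal: Fluo-4 NW calcium fluorescence / Evaluation: B-scored fluorescence response ratio / Benchmarks: positive and negative control wells on each plate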
MrgX1 antagonist: antagonists of human MrgX1 receptor; Q96LB2; B-score at 10 µM; hit rate 1.3% among 310,000; MRGX1-HEK293 calcium flux, Fluo-4, BAM8-22 antagonism; hits give low values;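 active = calcium-response B-score plate-corrected more than 3 library SD below zero, starting fluorescence within 5 deviations, no agonist response on first addition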;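 note: peak minus trough fluorescence over baseline after final BAM8-22 challenge near maximal dose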
A number is an active result; – = inactive; · = not tested or not shown; ! = not confirmed by another sample.

SMILES	RGS4 inh	RGS4 act	MrgX1 allo act	MrgX1 agonist	MrgX1 antagonist
Cc1ccc(CNC(=O)CC(C)S(=O)(=O)c2ccc3c(c2)NC(=O)C(C)S3)cc1 (centres undefined)	–	–	–	–	–
Cc1ccc(C(=O)NC(=S)NNC(=O)c2ccc([N+](=O)[O-])cc2)cc1	–	–	–	40.5	–
O=Cc1ccc(N2N=C(c3ccccc3)CC2c2ccccc2)cc1 (centres undefined)	–	-9.96	–	–	–
CCCCOc1ccc(C2=CSC3=NCCN23)cc1[N+](=O)[O-]	–	-7.4	–	–	–
COc1ccccc1/C=C/CN1CCCC(CCC(=O)NCc2ccc(F)c(F)c2)C1 (centres undefined)	–	–	–	–	–
Cn1cccc1CC(=O)N/N=C/c1ccc(C(C)(C)C)cc1	–	–	–	–	–
CCc1ccc(/C=C2\SC(=S)N(CCCC(=O)Nc3ccccc3C(=O)O)C2=O)cc1	–	–	–	–	–
Cc1cccc(C(=O)NN2C(=O)C3C(c4ccccc4)C=CC(c4ccccc4)C3C2=O)c1 (centres undefined)	–	-7.09	–	–	–
N#CCC(=O)N/N=C/c1cn(Cc2ccccc2C#N)c2ccccc12	–	–	–	–	–
Cc1cc(C)c(-c2csc(NC(=O)c3cc([N+](=O)[O-])ccc3N3CCOCC3)n2)c(C)c1	–	-7.89	–	–	–
COc1ccc(N2C(=O)CSC2c2ccc3c(c2)OCO3)c(OC)c1 (centres undefined)	–	–	–	–	–
COCc1ccc(C(=O)NC2CCCN(Cc3ccccc3F)C2)o1 (centres undefined)	–	–	–	–	–
COc1ccc(CCn2c(N)c(C(=O)NCc3ccco3)c3nc4ccccc4nc32)cc1	–	–	–	–	–
COc1ccc(C2=NN(c3nc(C(=O)O)cs3)C(O)(C(F)(F)F)C2)c(OC)c1 (centres undefined)	–	–	–	–	-6.5
CCCN1C(=O)/C(=C/c2ccc(C)s2)SC1=Nc1ccc(OC)cc1	–	–	–	–	–
CCn1cc(C(=O)NCc2ccc(Cl)cc2)c(=O)c2cc(S(=O)(=O)N3CCOCC3)ccc21	–	–	–	–	–
COCCn1c(SCC(=O)Nc2cc(C)on2)nc2c(c1=O)SCC2	–	–	–	–	–
C=Cn1cc[n+](CC(=O)c2ccc(-c3ccccc3)cc2)c1	–	–	–	–	–
CCN(CC)CCNC(=O)c1ccc(NC(=O)Cc2cccc3ccccc23)cc1	–	-7.52	–	–	–
CCN(CC)c1ccc(/C=C2\C(=N)N3N=C(CC(=O)N4CCOCC4)SC3=NC2=O)cc1	–	–	–	28.3	–
Nc1ccc(N)c(C(=O)O)c1	–	–	–	–	-5.65
CCN1CC(CN(C)Cc2nc(-c3ccc(OC)c4ccccc34)oc2C)CC1=O (centres undefined)	–	–	–	–	–
c1ccc(SSc2ccccn2)nc1	–	–	–	31.6	–
CCCCn1c(N)c(N(CCOC)C(=O)c2ccc3c(c2)C(=O)N(c2cc(C)ccc2C)C3=O)c(=O)[nH]c1=O	–	–	12	–	–
CCn1nc(C)c(/C=N/NC(=O)c2ccc3c(c2)c(C)c(C)n3Cc2ccccc2)c1C	–	-8.3	–	–	–
SMILES	RGS4 inh	RGS4 act	MrgX1 allo act	MrgX1 agonist	MrgX1 antagonist
CC1(C)CC(=O)C2=C(C1)OC1=C(C(=O)CC(C)(C)C1)C2c1ccc(O)cc1O	–	–	–	36	–
CCOc1ccc(C=O)cc1CN1CCCCC1	–	–	–	–	-5.8
C/C(=N\NC(=O)c1cccc(S(=O)(=O)Nc2ccccc2Cl)c1)c1ccco1	–	–	–	–	–
O=[N+]([O-])c1cc(Br)c2nsnc2c1N1CCOCC1	–	–	–	58.6	–
N#Cc1cc(-c2ccccc2)nnc1Sc1ccc(F)cc1	–	–	–	–	–
Cn1ncc([N+](=O)[O-])c1C(=O)N/N=C/c1cccc([N+](=O)[O-])c1	–	–	–	–	-5.4
O=Cc1cc2ccccc2nc1SCCCF	–	–	–	–	-5.8
O=C(Cn1cc(C(=O)C(F)(F)F)c2ccccc21)N1CCOCC1	–	–	–	–	–
O=C(c1cc(Cl)c(=O)n(Cc2ccc(Cl)cc2)c1)N1CCOCC1	–	–	–	–	–
COc1cc(/C=C2\C(=N)N3N=C(C(C)C)SC3=NC2=O)ccc1OCCOc1ccc(NC(C)=O)cc1	–	–	13.8	–	–
Cc1csc(NC(=O)CSc2nnc(NC(=O)NC(C)(C)C)s2)n1	–	–	–	–	–
CC(C)(C)NC(=O)CC(CC(=O)O)c1ccccc1 (centres undefined)	–	–	–	–	–
COc1ccccc1-c1nnn(CC#N)n1	–	–	–	–	-7.5
O=c1c2ccccc2nc(-c2ccccc2Cl)n1O	–	–	–	–	–
O=C(CN1C(=O)C2C3CC(C(Br)C3Br)C2C1=O)N1CCOCC1 (centres undefined)	–	–	–	–	–
Cc1n[nH]c(C)c1N=Nc1cc(Cl)ccc1Cl	–	–	–	–	-5.36
CC1CCCN(c2ccc(C(=O)NCc3ccco3)cc2[N+](=O)[O-])C1 (centres undefined)	–	–	–	–	-6.4
COc1cc(/C=C2\C(=N)N3N=CSC3=NC2=O)cc(Br)c1OC(=O)c1ccco1	–	–	–	34	–
c1ccc2oc(-c3ccc(Nc4nc(N5CCCC5)nc(N5CCOCC5)n4)cc3)nc2c1	–	–	–	–	–
CS(=O)(=O)N(CC(=O)N/N=C/c1cccs1)c1cccc(Cl)c1Cl	–	–	–	–	–
Cc1ccc2[nH]c(=O)c(C(c3nnnn3C3CCCC3)N(Cc3cccnc3)Cc3ccco3)cc2c1 (centres undefined)	–	–	–	–	–
COC(=O)Nc1ccc([N+](=O)[O-])cc1OC	–	–	–	–	-7.4
Cc1cc(C)n2nc(C(=O)N/N=C/c3cn(C)nc3C)nc2n1	–	–	–	–	–
Cc1c(C=O)c2ccccn2c1C(=O)c1ccc(F)cc1	–	–	–	–	–
COc1cc(S(=O)(=O)Nc2ccc(C)cc2)ccc1N=Cc1c(C)[nH]n(-c2ccc(C)cc2)c1=O	–	–	–	–	–
O=C(c1ccc(-c2cccc(Cl)c2Cl)o1)N1CCOCC1	–	–	–	–	–
O=C1NC2(CCN(Cc3ccccc3)CC2)Oc2ccccc21	–	–	–	–	–
CC(Oc1ccc(-n2cnnn2)cc1)C(=O)O (centres undefined)	–	–	–	–	–
CCOC(=O)c1cnn(-c2cccc(Cl)c2)c1N	–	–	–	–	–
